The values below come from ChEMBL document CHEMBL2429772, “Selective arylsulfonamide inhibitors of ADAM-17: hit optimization and activity in ovarian cancer cell models” (J Med Chem, 2013).

The target in data set [1] is Matrix metalloproteinase-9 (Homo sapiens, UniProt P14780). In words: Inhibition of recombinant human MMP-9 using Mca-Lys-Pro-Leu-Gly-Leu-Dap(Dnp)-Ala-Arg-NH2 as substrate incubated for 4 hrs measured every 15 secs for 20 mins by fluorimetric assay. Summed up:
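Pro-MMP-9 was activated with 1 mM APMA for 1 h at 37 °C and used at 1.3 nM final. Inhibitor was incubated with enzyme for 4 h at 25 °C in Tris 50 mM pH 7.5, NaCl 150 mM, CaCl2 10 mM, 0.05% Brij-35, 1% DMSO. Substrate was at 2 µM final, ex 325/em 400 nm, in duplicate. IC50 was obtained from vi/vo = 1/(1+[I]/IC50).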

The target in data set [2] is Matrix metalloproteinase-14 (Homo sapiens, UniProt P50281). In words: Inhibition of recombinant human MMP-14 catalytic domain using Mca-Lys-Pro-Leu-Gly-Leu-Dap(Dnp)-Ala-Arg-NH2 as substrate incubated for 4 hrs measured every 15 secs for 20 mins by fluorimetric assay. Summed up: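 MMP-14 catalytic domain was used at 1.0 nM final with no activation step. It was incubated with inhibitor for 4 h at 25 °C in Tris 50 mM pH 7.5 buffer with NaCl 150 mM, CaCl2 10 mM, 0.05% Brij-35 and 1% DMSO. Substrate was at 2 µM final, ex 325/em 400 nm, duplicate wells. IC50 was fitted by vi/vo = 1/(1+[I]/IC50).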

The target of data set [3] is 72 kDa type IV collagenase (Homo sapiens, UniProt P08253). In words: Inhibition of recombinant human MMP-2 using Mca-Lys-Pro-Leu-Gly-Leu-Dap(Dnp)-Ala-Arg-NH2 as substrate incubated for 4 hrs measured every 15 secs for 20 mins by fluorimetric assay. In a few lines: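 Pro-MMP-2 was activated with 2 mM APMA for 1 h at 37 °C and used at 0.56 nM final. It was preincubated with inhibitor for 4 h at 25 °C in Tris 50 mM pH 7.5 buffer containing NaCl, CaCl2, Brij-35 and 1% DMSO. Substrate was at 2 µM final, ex 325/em 400 nm, run in duplicate. IC50 was taken from initial-velocity ratios, vi/vo = 1/(1+[I]/IC50).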
Chain of 72 kDa type IV collagenase (P08253 whole entry): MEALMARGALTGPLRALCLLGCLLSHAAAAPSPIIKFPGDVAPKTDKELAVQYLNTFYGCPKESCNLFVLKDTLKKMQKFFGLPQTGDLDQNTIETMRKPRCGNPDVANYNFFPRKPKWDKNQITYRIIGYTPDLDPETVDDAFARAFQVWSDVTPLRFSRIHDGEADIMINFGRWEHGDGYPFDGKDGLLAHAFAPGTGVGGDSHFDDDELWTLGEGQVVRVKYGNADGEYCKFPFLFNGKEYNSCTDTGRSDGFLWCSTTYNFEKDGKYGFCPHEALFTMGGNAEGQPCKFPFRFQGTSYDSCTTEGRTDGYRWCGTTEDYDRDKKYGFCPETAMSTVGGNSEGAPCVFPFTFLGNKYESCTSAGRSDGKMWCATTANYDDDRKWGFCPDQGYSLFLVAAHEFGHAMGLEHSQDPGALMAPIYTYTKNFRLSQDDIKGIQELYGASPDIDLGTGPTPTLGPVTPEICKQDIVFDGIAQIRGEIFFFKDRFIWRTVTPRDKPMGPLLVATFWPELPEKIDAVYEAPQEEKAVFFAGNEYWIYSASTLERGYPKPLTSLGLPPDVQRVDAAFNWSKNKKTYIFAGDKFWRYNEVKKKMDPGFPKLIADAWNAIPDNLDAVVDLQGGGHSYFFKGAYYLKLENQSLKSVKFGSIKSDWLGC

For a further data set, the target named is T1, Interstitial collagenase (Homo sapiens, UniProt P03956).
T1 sequence (P03956 whole entry): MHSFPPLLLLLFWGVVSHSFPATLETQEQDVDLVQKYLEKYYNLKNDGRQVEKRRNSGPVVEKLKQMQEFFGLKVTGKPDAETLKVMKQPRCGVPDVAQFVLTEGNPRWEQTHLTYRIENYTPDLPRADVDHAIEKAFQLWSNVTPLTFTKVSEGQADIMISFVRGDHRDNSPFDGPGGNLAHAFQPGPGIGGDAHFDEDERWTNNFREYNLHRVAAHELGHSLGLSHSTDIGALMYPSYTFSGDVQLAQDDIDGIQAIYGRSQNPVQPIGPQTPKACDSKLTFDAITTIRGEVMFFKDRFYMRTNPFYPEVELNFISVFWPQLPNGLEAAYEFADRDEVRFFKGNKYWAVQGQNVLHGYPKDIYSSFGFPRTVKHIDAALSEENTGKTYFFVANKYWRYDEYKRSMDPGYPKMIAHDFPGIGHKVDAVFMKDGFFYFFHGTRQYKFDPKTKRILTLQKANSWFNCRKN
The data set can be described thus: Inhibition of recombinant human MMP-1 using Mca-Lys-Pro-Leu-Gly-Leu-Dap(Dnp)-Ala-Arg-NH2 as substrate incubated for 4 hrs measured every 15 secs for 20 mins by fluorimetric assay. In a few lines:
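Pro-MMP-1 was activated with 2 mM APMA for 2 h at 37 °C. Enzyme (2.0 nM final) was incubated with inhibitor in Tris 50 mM pH 7.5, NaCl 150 mM, CaCl2 10 mM, 0.05% Brij-35, 1% DMSO for 4 h at 25 °C. Substrate was added at 2 µM final. Fluorescence (ex 325/em 400 nm) was read for initial rates, in duplicate. IC50 came from vi/vo = 1/(1+[I]/IC50).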

The target in data set [4] is T2, Disintegrin and metalloproteinase domain-containing protein 17 (Homo sapiens, UniProt P78536). The data set can be described thus: Inhibition of recombinant human ADAM-17 using Mca-Lys-Pro-Leu-Gly-Leu-Dap(Dnp)-Ala-Arg-NH2 as substrate incubated for 30 mins measured every 15 secs for 20 mins by fluorimetric assay. In a few lines: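 Enzyme at 5 nM final was preincubated with inhibitor for 30 min at 37 °C in Tris 25 mM pH 9, ZnCl2 25 µM, 0.005% Brij-35. Substrate was at 2 µM final. Fluorescence increase (ex 325/em 400 nm) gave initial rates, in duplicate. IC50 was derived from vi/vo = 1/(1+[I]/IC50).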
T2 sequence (P78536 whole entry, the tested form may be a part): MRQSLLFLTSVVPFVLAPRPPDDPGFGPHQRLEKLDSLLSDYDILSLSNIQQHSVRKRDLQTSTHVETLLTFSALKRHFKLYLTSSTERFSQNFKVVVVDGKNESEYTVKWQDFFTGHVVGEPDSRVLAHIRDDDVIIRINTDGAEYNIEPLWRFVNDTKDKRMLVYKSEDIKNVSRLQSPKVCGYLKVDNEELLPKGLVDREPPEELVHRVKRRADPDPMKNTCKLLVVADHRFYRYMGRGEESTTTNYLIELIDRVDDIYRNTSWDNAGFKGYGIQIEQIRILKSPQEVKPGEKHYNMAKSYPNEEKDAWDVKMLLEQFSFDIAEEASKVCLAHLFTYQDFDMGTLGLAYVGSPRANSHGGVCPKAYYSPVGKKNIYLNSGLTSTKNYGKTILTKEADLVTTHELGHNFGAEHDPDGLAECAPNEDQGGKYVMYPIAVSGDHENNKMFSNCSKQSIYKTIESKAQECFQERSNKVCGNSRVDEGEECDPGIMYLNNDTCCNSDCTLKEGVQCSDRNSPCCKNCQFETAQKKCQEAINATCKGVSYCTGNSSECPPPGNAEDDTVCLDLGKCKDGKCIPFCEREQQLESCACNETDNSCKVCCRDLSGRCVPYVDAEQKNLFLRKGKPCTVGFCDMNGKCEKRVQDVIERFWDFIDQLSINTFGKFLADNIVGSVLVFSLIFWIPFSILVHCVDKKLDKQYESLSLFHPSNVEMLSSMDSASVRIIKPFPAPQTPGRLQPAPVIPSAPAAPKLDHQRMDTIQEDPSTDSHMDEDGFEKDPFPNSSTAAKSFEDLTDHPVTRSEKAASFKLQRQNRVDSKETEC

Data set [5] concerns the target T2, Disintegrin and metalloproteinase domain-containing protein 17. The data set can be described thus: Inhibition of ADAM-17 in human SKOV3 cells transfected with luciferase gene assessed as inhibition of pervanadate-induced sALCAM release incubated for 30 mins prior to pervanadate induction measured after 90 mins by ELISA. It counts as cell-based, SK-OV-3. On the technique in general: In an ELISA, binding on a coated surface is turned into a signal by an enzyme label.

A further data set concerns A2780. The data set can be described thus: Cytotoxicity against human A2780 cells assessed as cell viability at 0.01 to 10 uM after 24 to 72 hrs by MTT assay. It counts as cell-based. Particulars: a2780, 10 µM. On the technique in general: Tetrazolium assays rely on reduction of a dye to a coloured formazan, in cell work by metabolically active cells.
Data set [6] is described as follows: Cytotoxicity against human A2774 cells assessed as cell viability at 0.01 to 10 uM after 24 to 72 hrs by MTT assay. Type of data set: cell-based. Particulars: a2774, 10 µM.
In another data set the test system is SK-OV-3. In words: Cytotoxicity against human SKOV3 cells transfected with luciferase gene assessed as cell viability at 0.01 to 10 uM after 24 to 72 hrs by MTT assay. Particulars: sk-ov-3, 10 µM. It counts as cell-based.
Data set [7] deals with T2, Disintegrin and metalloproteinase domain-containing protein 17. In words: Inhibition of ADAM-17 in human A2780 cells assessed as inhibition of EGF-induced sALCAM release incubated for 30 mins prior to EGF induction measured after 18 hrs by ELISA. Type of data set: cell-based.
For data set [8] the target is unchanged. The data set can be described thus: Inhibition of ADAM-17 in human A2780 cells assessed as inhibition of pervanadate-induced sALCAM release incubated for 30 mins prior to pervanadate induction measured after 90 mins by ELISA. Type of data set: cell-based.
Data set [9] has the same target. In words: Inhibition of ADAM-17 in human SKOV3 cells transfected with luciferase gene assessed as inhibition of EGF-induced sALCAM release incubated for 30 mins prior to EGF induction measured after 18 hrs by ELISA. Type of data set: cell-based, SK-OV-3.
Data set [10] shares this target. In words: Inhibition of ADAM-17 in human A2774 cells assessed as inhibition of EGF-induced sALCAM release incubated for 30 mins prior to EGF induction measured after 18 hrs by ELISA. Type of data set: cell-based.
The target is the same in data set [11]. The data set can be described thus: Inhibition of ADAM-17 in human A2774 cells assessed as inhibition of pervanadate-induced sALCAM release incubated for 30 mins prior to pervanadate induction measured after 90 mins by ELISA. Type of data set: cell-based.

Chain of Matrix metalloproteinase-9 (P14780 whole entry): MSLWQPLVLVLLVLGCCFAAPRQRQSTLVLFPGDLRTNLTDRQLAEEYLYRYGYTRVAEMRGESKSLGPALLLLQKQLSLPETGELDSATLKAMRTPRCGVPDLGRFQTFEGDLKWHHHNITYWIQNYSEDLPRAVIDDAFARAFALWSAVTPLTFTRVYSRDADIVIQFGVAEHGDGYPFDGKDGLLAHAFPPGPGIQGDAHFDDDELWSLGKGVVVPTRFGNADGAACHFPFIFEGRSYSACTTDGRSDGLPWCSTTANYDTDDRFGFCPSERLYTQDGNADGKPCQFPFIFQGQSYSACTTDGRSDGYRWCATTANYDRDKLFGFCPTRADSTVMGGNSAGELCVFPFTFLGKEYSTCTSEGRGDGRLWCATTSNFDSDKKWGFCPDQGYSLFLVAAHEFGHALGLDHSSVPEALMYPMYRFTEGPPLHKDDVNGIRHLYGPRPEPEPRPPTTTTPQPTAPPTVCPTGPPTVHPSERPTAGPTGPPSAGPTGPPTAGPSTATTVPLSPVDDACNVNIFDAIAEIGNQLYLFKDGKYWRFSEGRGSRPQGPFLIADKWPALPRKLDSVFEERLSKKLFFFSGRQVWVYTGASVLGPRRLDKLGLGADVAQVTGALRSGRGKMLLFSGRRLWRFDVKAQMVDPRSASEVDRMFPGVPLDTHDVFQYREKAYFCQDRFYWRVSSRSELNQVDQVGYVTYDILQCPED

What is called IC50 is the midpoint of a concentration-inhibition curve. As to `O=C(CNS(=O)(=O)c1ccc(OCc2cccc(Br)c2)cc1)NO`, the half-inhibitory concentration (IC50) is 60 nM in data set [1]; 1600 nM in data set [2]; 15 nM in [3]; more than 500000 nM at Interstitial collagenase; 104 nM in data set [4].

As for `COc1ccc(-c2cc(Br)cc(COc3ccc(S(=O)(=O)NCC(=O)NO)cc3)c2)cc1`, the 50% inhibitory concentration (IC50) is 170000 nM in data set [2], 3800 nM in data set [3], more than 200000 nM at Interstitial collagenase and 320 nM in data set [4].

In the case of `O=C(CNS(=O)(=O)c1ccc(OCc2ccccc2)cc1)NO`, the values for the IC50 in [1] and in [4] were 96 nM and 590 nM, respectively.

`O=C(CNS(=O)(=O)c1ccc(OCc2cccc(F)c2)cc1)NO`: the IC50 worked out at 110 nM in [1]; 940 nM in data set [2]; 7.8 nM in data set [3]; 61000 nM on Interstitial collagenase; 71 nM in data set [4].

As for `O=C(CNS(=O)(=O)c1ccc(OCc2ccc(-c3ccccc3)cc2)cc1)NO`, the IC50 in data set [1] is 690 nM; in data set [2], 72000 nM; in [3], 48 nM; at Interstitial collagenase, more than 500000 nM; in [4], 640 nM.

Regarding `O=C(CNS(=O)(=O)c1ccc(OCc2cccc(OC(F)(F)F)c2)cc1)NO`, the IC50 in [1] is 76 nM; in [2] it was 2900 nM; in data set [3] it was 20 nM; on Interstitial collagenase, more than 500000 nM; in data set [4], 280 nM.

As for `O=C(CNS(=O)(=O)c1ccc(OCc2cc(F)cc(F)c2)cc1)NO`, the half-maximal inhibitory concentration (IC50) in data set [1] was found to be 330 nM; in [2], 890 nM; in [3] it was 18 nM; on Interstitial collagenase, 181000 nM; in [4] it was 82 nM.

`O=C(CNS(=O)(=O)c1ccc(OCc2cccc(-c3ccccc3)c2)cc1)NO`: the 50% inhibitory concentration (IC50) in data set [1] stood at 920 nM; in data set [2], 1700 nM; in [3], 41 nM; at Interstitial collagenase, 100000 nM; in data set [4], 76 nM.

Take `O=C(O)CNS(=O)(=O)c1ccc(OCc2cc(Br)cc(Br)c2)cc1`: the figures for the IC50 in [3] and in data set [4] were 125000 nM and more than 50000 nM, respectively.

Regarding `NC(=O)NCCC[C@@H](NS(=O)(=O)c1ccc(OCc2cc(Br)cc(Br)c2)cc1)C(=O)NO`, the IC50 is more than 500000 nM at Interstitial collagenase; 58 nM in [5]; 845 nM in [7]; less than 10 nM in data set [8]; 4270 nM in data set [9]; 651 nM in [10]. The half-maximal inhibitory concentration (IC50) in data set [11] is 45 nM. The Activity result (with A2780; in [6]; in the data set on SK-OV-3) was “Non-toxic” throughout.

Turning to `O=C(CNS(=O)(=O)c1ccc(OCc2ccc(OC(F)(F)F)cc2)cc1)NO`, the IC50 in data set [1] is 37 nM; in data set [2] it was 7200 nM; in data set [3] it was 7.5 nM; on Interstitial collagenase, 74000 nM; in [4], 200 nM.

As to `CC#CCOc1ccc(S(=O)(=O)N[C@H](CCNC(=O)OCc2ccccc2)C(=O)NO)cc1`, the half-maximal inhibitory concentration (IC50) in data set [5] is 14 nM; in data set [7], 1440 nM; in [8], less than 10 nM; in [9], 966 nM; in data set [11] it was 26 nM. Besides, the Activity entry (in the data set on A2780; in [6]; with SK-OV-3) was “Non-toxic” each time.

Take `O=C(CNS(=O)(=O)c1ccc(OCc2cccc3cccnc23)cc1)NO`: the half-inhibitory concentration (IC50) in data set [1] turned out to be 29000 nM; in data set [2], 120000 nM; in [3], 670 nM; on Interstitial collagenase, 620000 nM; in data set [4] it was 650 nM.

For the molecule `CC#CCOc1ccc(S(=O)(=O)NCC(=O)NO)cc1`, the concentration for half-maximal inhibition (IC50) in data set [1] stood at 890 nM; in [2], 2900 nM; in [3], 110 nM; on Interstitial collagenase it was 28000 nM; in [4] it was 17 nM.

Consider `O=C(CNS(=O)(=O)c1ccc(OCc2ccc(F)cc2)cc1)NO`, for which the half-inhibitory concentration (IC50) came to 42 nM in data set [1]; 590 nM in [2]; 3 nM in [3]; 32000 nM at Interstitial collagenase; 145 nM in [4].

For the molecule `O=C(CNS(=O)(=O)c1ccc(OCc2ccc(Br)cc2)cc1)NO`, the IC50 was determined as 1.4 nM in data set [1]; 630 nM in data set [2]; 1.2 nM in data set [3]; 120000 nM at Interstitial collagenase; 16 nM in data set [4].

As for `CN(CC(=O)NO)S(=O)(=O)c1ccc(OCc2cc(Br)cc(Br)c2)cc1`, the IC50 in data set [2] was 123000 nM; in data set [3], 1870 nM; on Interstitial collagenase it was more than 200000 nM; in data set [4], 160 nM.

Take `O=C(CNS(=O)(=O)c1ccc(OCc2cc(Br)cc(-c3cccnc3)c2)cc1)NO`: the IC50 in data set [2] was 21400 nM; in data set [3] it was 1050 nM; at Interstitial collagenase it was more than 500000 nM; in data set [4] it was 500 nM.
